As a reminder, the inhibition is the relative decrease from the control value, in per cent.

The record followed here is ChEMBL document CHEMBL3046804, “Synthesis and fungicidal activity of novel 3-(substituted/unsubstituted phenylselenonyl)-1-ribosyl/deoxyribosyl-1H-1,2,4-triazole” (2012).

Structures are written as SMILES.

Common to all, as to format: functional
For assay [1], the system named is Penicillium citrinum. In words: Fungitoxicity against Penicillium citrinum assessed as inhibition of mycelia growth at 28 +/- 1 degC at 100 ug/mL for 96 hr by poisoned food technique. Summed up:
(§1)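 Poisoned food technique in Czapek's agar dishes, with test compound incorporated at 10, 100 or 1000 μg/mL. Fungus inoculated at the dish centre and incubated 96 h at 28 ± 1 °C. Percent inhibition = 100 × (mean hyphal diameter in control − mean hyphal diameter in test) / mean hyphal diameter in control. Three replicate assays per treatment and six replicate controls. Griseofulvin and Dithane M-45 served as standards.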

Assay [2] deals with Fusarium oxysporum. In words: Fungitoxicity against Fusarium oxysporum assessed as inhibition of mycelia growth at 28 +/- 1 degC at 10 ug/mL for 96 hr by poisoned food technique. The method in brief:
as §1

For assay [3], the system named is Fusarium oxysporum. In words: Fungitoxicity against Fusarium oxysporum assessed as inhibition of mycelia growth at 28 +/- 1 degC at 1000 ug/mL for 96 hr by poisoned food technique. The method in brief: as §1
The test system of assay [4] is Fusarium oxysporum. The assay can be described thus: Fungitoxicity against Fusarium oxysporum assessed as inhibition of mycelia growth at 28 +/- 1 degC at 100 ug/mL for 96 hr by poisoned food technique. The method in brief: as §1
In assay [5] the test system is Penicillium citrinum. In words: Fungitoxicity against Penicillium citrinum assessed as inhibition of mycelia growth at 28 +/- 1 degC at 10 ug/mL for 96 hr by poisoned food technique. The method in brief:
as §1

Assay [6] concerns Penicillium citrinum. The assay can be described thus: Fungitoxicity against Penicillium citrinum assessed as inhibition of mycelia growth at 28 +/- 1 degC at 1000 ug/mL for 96 hr by poisoned food technique. The method in brief: as §1

With `O=[N+]([O-])c1ccc([Se](=O)(=O)c2ncn([C@H]3C[C@H](O)[C@@H](CO)O3)n2)cc1`, the inhibition at 100 µg/mL in the assay on Penicillium citrinum [1] stood at 63%; in the assay on Fusarium oxysporum [4], 60%. Also, the inhibition at 10 µg/mL was 41% with Fusarium oxysporum [2] and 33% in the assay on Penicillium citrinum [5]. Moreover, the results for the inhibition at 1000 µg/mL with Fusarium oxysporum [3] and in the assay with Penicillium citrinum [6] were 82% and 87%, respectively.

Turning to `COc1ccc([Se](=O)(=O)c2ncn([C@@H]3O[C@H](COC(C)=O)[C@@H](OC(C)=O)[C@H]3OC(C)=O)n2)cc1`, the inhibition at 100 µg/mL was 32% in the assay with Penicillium citrinum [1] and 44% with Fusarium oxysporum [4]. Further, the inhibition at 10 µg/mL is 16% in the assay with Fusarium oxysporum [2] and 17% in the assay with Penicillium citrinum [5]. Also, the inhibition at 1000 µg/mL in the assay on Fusarium oxysporum [3] stood at 53%; in the assay with Penicillium citrinum [6], 47%.

As to `COc1ccc([Se](=O)(=O)c2ncn([C@H]3C[C@H](OC(C)=O)[C@@H](COC(C)=O)O3)n2)cc1`, the inhibition at 100 µg/mL in the assay with Penicillium citrinum [1] stood at 35%; with Fusarium oxysporum [4], 25%. The inhibition at 10 µg/mL was 17% in the assay on Fusarium oxysporum [2] and 24% with Penicillium citrinum [5]. The figures for the inhibition at 1000 µg/mL with Fusarium oxysporum [3] and in the assay with Penicillium citrinum [6] were 65% and 64%, respectively.

For the compound `CC(=O)OC[C@H]1O[C@@H](n2cnc([Se](=O)(=O)c3ccc(C)cc3)n2)[C@H](OC(C)=O)[C@@H]1OC(C)=O`, the inhibition at 100 µg/mL was found to be 42% in the assay with Penicillium citrinum [1] and 37% in the assay with Fusarium oxysporum [4]. The inhibition at 10 µg/mL in the assay with Fusarium oxysporum [2] was 17%; in the assay with Penicillium citrinum [5], 21%. The inhibition at 1000 µg/mL was 52% in the assay on Fusarium oxysporum [3] and 51% in the assay with Penicillium citrinum [6].

Take `CC(=O)OC[C@H]1O[C@@H](n2cnc([Se](=O)(=O)c3ccc([N+](=O)[O-])cc3)n2)C[C@@H]1OC(C)=O`: the inhibition at 100 µg/mL was 34% in the assay with Penicillium citrinum [1] and 28% with Fusarium oxysporum [4]. Also, the inhibition at 10 µg/mL was 16% in the assay on Fusarium oxysporum [2] and 18% in the assay with Penicillium citrinum [5]. Besides, the inhibition at 1000 µg/mL amounted to 54% in the assay on Fusarium oxysporum [3] and 51% with Penicillium citrinum [6].

On to `O=[Se](=O)(c1ccc(Cl)cc1)c1ncn([C@H]2C[C@H](O)[C@@H](CO)O2)n1`, for which the inhibition at 100 µg/mL with Penicillium citrinum [1] was 65%; in the assay with Fusarium oxysporum [4], 56%. Besides, the figures for the inhibition at 10 µg/mL in the assay on Fusarium oxysporum [2] and with Penicillium citrinum [5] were 32% and 31%, respectively. Moreover, the inhibition at 1000 µg/mL with Fusarium oxysporum [3] amounted to 81%; with Penicillium citrinum [6] it was 75%.

`CC(=O)OC[C@H]1O[C@@H](n2cnc([Se](=O)(=O)c3ccc(C)cc3)n2)C[C@@H]1OC(C)=O`: the results for the inhibition at 100 µg/mL with Penicillium citrinum [1] and with Fusarium oxysporum [4] were 31% and 35%, respectively. For the same compound, the inhibition at 10 µg/mL stood at 26% in the assay on Fusarium oxysporum [2] and 17% with Penicillium citrinum [5]. The inhibition at 1000 µg/mL amounted to 45% in the assay on Fusarium oxysporum [3] and 42% in the assay on Penicillium citrinum [6].

Regarding `COC1=CC(=O)C[C@@H](C)[C@]12Oc1c(Cl)c(OC)cc(OC)c1C2=O` [GRISEOFULVIN], the inhibition at 100 µg/mL with Penicillium citrinum [1] turned out to be 94%; in the assay on Fusarium oxysporum [4] it was 95%. Moreover, the inhibition at 10 µg/mL in the assay on Fusarium oxysporum [2] is 91%; with Penicillium citrinum [5] it was 90%. The inhibition at 1000 µg/mL in the assay on Fusarium oxysporum [3] and in the assay with Penicillium citrinum [6] was 100% each time.

Turning to `O=[N+]([O-])c1ccc([Se](=O)(=O)c2ncn([C@@H]3O[C@H](CO)[C@@H](O)[C@H]3O)n2)cc1`, the inhibition at 100 µg/mL in the assay with Penicillium citrinum [1] is 59%; in the assay with Fusarium oxysporum [4] it was 48%. The inhibition at 10 µg/mL amounted to 35% in the assay on Fusarium oxysporum [2] and 37% with Penicillium citrinum [5]. Moreover, the inhibition at 1000 µg/mL with Fusarium oxysporum [3] is 81%; in the assay on Penicillium citrinum [6], 86%.

Regarding `Cc1ccc([Se](=O)(=O)c2ncn([C@@H]3O[C@H](CO)[C@@H](O)[C@H]3O)n2)cc1`, the inhibition at 100 µg/mL in the assay on Penicillium citrinum [1] stood at 78%; in the assay with Fusarium oxysporum [4], 80%. For the same compound, the inhibition at 10 µg/mL with Fusarium oxysporum [2] came out at 62%; in the assay on Penicillium citrinum [5], 69%. For the same compound, the inhibition at 1000 µg/mL in the assay with Fusarium oxysporum [3] turned out to be 88%; in the assay with Penicillium citrinum [6], 80%.

With `O=[Se](=O)(c1ccc(Cl)cc1)c1ncn([C@@H]2O[C@H](CO)[C@@H](O)[C@H]2O)n1`, the figures for the inhibition at 100 µg/mL in the assay with Penicillium citrinum [1] and in the assay on Fusarium oxysporum [4] were 65% and 72%, respectively. The inhibition at 10 µg/mL with Fusarium oxysporum [2] stood at 44%; in the assay with Penicillium citrinum [5] it was 36%. For the same compound, the inhibition at 1000 µg/mL in the assay on Fusarium oxysporum [3] amounted to 100%; in the assay on Penicillium citrinum [6] it was 97%.

On to `CC(=O)OC[C@H]1O[C@@H](n2cnc([Se](=O)(=O)c3ccccc3)n2)[C@H](OC(C)=O)[C@@H]1OC(C)=O`, for which the inhibition at 100 µg/mL with Penicillium citrinum [1] amounted to 30%; in the assay on Fusarium oxysporum [4], 32%. Moreover, the inhibition at 10 µg/mL was found to be 15% in the assay with Fusarium oxysporum [2] and 12% in the assay with Penicillium citrinum [5]. For the same compound, the inhibition at 1000 µg/mL in the assay with Fusarium oxysporum [3] was determined as 41%; in the assay with Penicillium citrinum [6] it was 38%.

Regarding `O=[Se](=O)(c1ccccc1)c1ncn([C@@H]2O[C@H](CO)[C@@H](O)[C@H]2O)n1`, the inhibition at 100 µg/mL was 42% in the assay on Penicillium citrinum [1] and 65% in the assay on Fusarium oxysporum [4]. Further, the inhibition at 10 µg/mL came out at 50% in the assay with Fusarium oxysporum [2] and 35% in the assay with Penicillium citrinum [5]. Besides, the inhibition at 1000 µg/mL in the assay on Fusarium oxysporum [3] amounted to 82%; with Penicillium citrinum [6], 89%.

Turning to `O=[Se](=O)(c1ccccc1)c1ncn([C@H]2C[C@H](O)[C@@H](CO)O2)n1`, the inhibition at 100 µg/mL in the assay with Penicillium citrinum [1] is 74%; with Fusarium oxysporum [4] it was 42%. The inhibition at 10 µg/mL in the assay with Fusarium oxysporum [2] was 33%; in the assay on Penicillium citrinum [5], 65%. In addition, the inhibition at 1000 µg/mL in the assay with Fusarium oxysporum [3] stood at 77%; in the assay with Penicillium citrinum [6] it was 81%.

On to `COc1ccc([Se](=O)(=O)c2ncn([C@H]3C[C@H](O)[C@@H](CO)O3)n2)cc1`, for which the inhibition at 100 µg/mL in the assay with Penicillium citrinum [1] was 48%; in the assay on Fusarium oxysporum [4] it was 76%. The inhibition at 10 µg/mL was found to be 65% in the assay on Fusarium oxysporum [2] and 42% with Penicillium citrinum [5]. The inhibition at 1000 µg/mL in the assay on Fusarium oxysporum [3] was found to be 91%; in the assay with Penicillium citrinum [6], 76%.

Turning to `CC(=O)OC[C@H]1O[C@@H](n2cnc([Se](=O)(=O)c3ccc([N+](=O)[O-])cc3)n2)[C@H](OC(C)=O)[C@@H]1OC(C)=O`, the figures for the inhibition at 100 µg/mL in the assay with Penicillium citrinum [1] and in the assay on Fusarium oxysporum [4] were 41% and 55%, respectively. The inhibition at 10 µg/mL amounted to 30% in the assay with Fusarium oxysporum [2] and 24% in the assay with Penicillium citrinum [5]. In addition, the inhibition at 1000 µg/mL was determined as 65% in the assay with Fusarium oxysporum [3] and 62% in the assay on Penicillium citrinum [6].

Take `COc1ccc([Se](=O)(=O)c2ncn([C@@H]3O[C@H](CO)[C@@H](O)[C@H]3O)n2)cc1`: the figures for the inhibition at 100 µg/mL with Penicillium citrinum [1] and in the assay with Fusarium oxysporum [4] were 49% and 68%, respectively. Further, the inhibition at 10 µg/mL in the assay on Fusarium oxysporum [2] was determined as 55%; with Penicillium citrinum [5], 39%. Also, the inhibition at 1000 µg/mL in the assay with Fusarium oxysporum [3] stood at 100%; in the assay on Penicillium citrinum [6] it was 99%.

Take `Cc1ccc([Se](=O)(=O)c2ncn([C@H]3C[C@H](O)[C@@H](CO)O3)n2)cc1`: the inhibition at 100 µg/mL amounted to 74% in the assay on Penicillium citrinum [1] and 75% in the assay on Fusarium oxysporum [4]. The inhibition at 10 µg/mL worked out at 61% in the assay on Fusarium oxysporum [2] and 67% with Penicillium citrinum [5]. The inhibition at 1000 µg/mL in the assay with Fusarium oxysporum [3] came to 81%; with Penicillium citrinum [6], 80%.

Regarding `CC(=O)OC[C@H]1O[C@@H](n2cnc([Se](=O)(=O)c3ccc(Cl)cc3)n2)C[C@@H]1OC(C)=O`, the values for the inhibition at 100 µg/mL in the assay with Penicillium citrinum [1] and in the assay on Fusarium oxysporum [4] were 35% and 26%, respectively. Further, the inhibition at 10 µg/mL came to 15% with Fusarium oxysporum [2] and 16% in the assay on Penicillium citrinum [5]. In addition, the inhibition at 1000 µg/mL in the assay on Fusarium oxysporum [3] was found to be 54%; with Penicillium citrinum [6], 51%.

`CC(=O)OC[C@H]1O[C@@H](n2cnc([Se](=O)(=O)c3ccc(Cl)cc3)n2)[C@H](OC(C)=O)[C@@H]1OC(C)=O`: the inhibition at 100 µg/mL in the assay with Penicillium citrinum [1] was 39%; with Fusarium oxysporum [4], 29%. The inhibition at 10 µg/mL stood at 14% in the assay with Fusarium oxysporum [2] and 22% in the assay on Penicillium citrinum [5]. For the same compound, the inhibition at 1000 µg/mL worked out at 55% in the assay with Fusarium oxysporum [3] and 53% in the assay with Penicillium citrinum [6].

Turning to `CC(=O)OC[C@H]1O[C@@H](n2cnc([Se](=O)(=O)c3ccccc3)n2)C[C@@H]1OC(C)=O`, the inhibition at 100 µg/mL came out at 32% with Penicillium citrinum [1] and 33% in the assay with Fusarium oxysporum [4]. The inhibition at 10 µg/mL came out at 25% with Fusarium oxysporum [2] and 23% in the assay on Penicillium citrinum [5]. Also, the inhibition at 1000 µg/mL in the assay with Fusarium oxysporum [3] came out at 45%; with Penicillium citrinum [6], 42%.
